Laboratory results from ChEMBL document CHEMBL2057084, “Discovery of benzylisothioureas as potent divalent metal transporter 1 (DMT1) inhibitors” (Bioorg Med Chem Lett, 2012).
The source made the active and inactive calls. The rule behind the calls is not given here.

How the values were obtained:
[1] = Inhibition of human DMT1B-IRE expressed in CHO cells assessed as blockage of ferrous influx after 20 mins by calcein fluorescence quenching method; format: cell-based
Procedure, shortened: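 Calcein fluorescence quench assay for DMT1 (conditions detailed in supplementary data); IC50s are the average of at least two independent determinations.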

[2] = Apparent permeability across apical to basolateral side in human Caco2 cells; format: ADME, cell-based; details: Caco-2
Procedure, shortened: (§1)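 Caco-2 cell monolayers; apparent permeability measured in both directions (apical→basolateral and basolateral→apical); […].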

[3] = Apparent permeability across basolateral to apical side in human Caco2 cells; format: ADME, cell-based; details: Caco-2; procedure, shortened: as §1
[4] = molecular target: T1, Natural resistance-associated macrophage protein 1 (Homo sapiens, UniProt P49279); experiment: Inhibition of NRAMP1 expressed in CHO cells; format: cell-based
T1 sequence (P49279 whole entry): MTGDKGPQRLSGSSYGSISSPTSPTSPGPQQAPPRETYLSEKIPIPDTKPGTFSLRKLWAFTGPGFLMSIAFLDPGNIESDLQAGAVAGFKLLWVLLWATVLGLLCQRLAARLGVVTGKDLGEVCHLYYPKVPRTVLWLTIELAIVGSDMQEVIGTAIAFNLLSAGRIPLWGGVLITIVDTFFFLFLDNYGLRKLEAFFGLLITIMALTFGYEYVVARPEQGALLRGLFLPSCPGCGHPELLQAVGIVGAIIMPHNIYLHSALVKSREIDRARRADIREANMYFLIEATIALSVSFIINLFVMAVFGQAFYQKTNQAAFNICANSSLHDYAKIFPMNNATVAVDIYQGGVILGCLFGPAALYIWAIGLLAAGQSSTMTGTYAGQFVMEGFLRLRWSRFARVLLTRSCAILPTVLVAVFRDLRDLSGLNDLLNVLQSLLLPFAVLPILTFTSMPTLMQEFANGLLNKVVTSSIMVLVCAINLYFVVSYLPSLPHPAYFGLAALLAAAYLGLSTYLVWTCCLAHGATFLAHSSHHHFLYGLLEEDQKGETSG

Rattus norvegicus [5] = experiment: Inhibition of intestinal iron uptake in acute weanling rat model of iron hyperabsorption assessed as decrease of serum iron level at 25 mg/kg, po administered after 1 hr post iron challenge; format: functional, organism-based; set-up: dose 25 mg/kg
Procedure, shortened: (§2)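 Anemic conscious rats ([…], serum iron <50 µg/dL); test article dosed po in 5% DMSO, 10% EtOH, 30% PEG400, 35% propylene glycol, 20% water; 1 h later oral challenge of 1 mg/kg Fe2+ as ferrous sulfate; serum iron measured 1 h after challenge; 8 animals per group, mean ± SEM; one-way ANOVA with Dunnett's test versus vehicle group.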

Rattus norvegicus [6] = experiment: Toxicity in acute weanling rat model at 25 to 50 mg/kg, po; format: organism-based; set-up: dose 25-50 mg/kg, route oral; details: in vivo
Procedure, shortened: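 Rats in the acute iron hyperabsorption study (anemic, conscious) dosed po at 25 or 50 mg/kg in 5% DMSO, 10% EtOH, 30% PEG400, 35% propylene glycol, 20% water; clinical observations recorded during the study.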

Rattus norvegicus [7] = experiment: Inhibition of intestinal iron uptake in acute weanling rat model of iron hyperabsorption assessed as decrease of serum iron level at 50 mg/kg, po administered after 1 hr post iron challenge relative to control; format: functional; procedure, shortened: as §2
Rattus norvegicus [8] = experiment: Inhibition of intestinal iron uptake in po dosed acute weanling rat model of iron hyperabsorption assessed as decrease of serum iron level administered after 1 hr post iron challenge; format: functional, organism-based; procedure, shortened: as §2
Rattus norvegicus [9] = experiment: Inhibition of intestinal iron uptake in acute weanling rat model of iron hyperabsorption assessed as decrease of serum iron level at 50 mg/kg, po administered after 1 hr post iron challenge; format: functional, organism-based; set-up: dose 50 mg/kg; procedure, shortened: as §2

Row | SMILES | IC50 [1] [µM] | Papp A→B [2] [×10⁻⁶ cm/s] | Papp B→A [3] [×10⁻⁶ cm/s] | IC50 [4] [µM] | inhibition (Rattus norvegicus [5]) | Activity (Rattus norvegicus [6]) | fold change (FC) (Rattus norvegicus [7]) | inhibition (Rattus norvegicus [8]) | inhibition (Rattus norvegicus [9])
1 | N=C(N)SCc1ccccc1C(=O)c1cc(Cl)ccc1CSC(=N)N | 5.2 |  |  | > 10 |  |  |  |  | 
2 | N=C(N)SCc1ccccc1C(=O)c1cc(F)ccc1CSC(=N)N | 2.02 |  |  | > 10 |  |  |  |  | 
3 | Br.COc1ccc(Sc2ccc(F)cc2CSC(=N)N)c(CSC(=N)N)c1 | 0.53 | 2.4 | 2.4 | > 10 |  |  |  |  | 
4 | N=C(N)SCc1cccc2sc3cccc(CSC(=N)N)c3c12 | 5.04 |  |  | > 10 |  |  |  |  | 
5 | Cc1ccc(CSC(=N)N)c(Sc2ccc(F)cc2CSC(=N)N)c1 | 1.45 |  |  | > 10 |  |  |  |  | 
6 | N=C(N)SCc1ccccc1Oc1ccc(Cl)cc1CSC(=N)N | 1.13 |  |  | > 10 |  |  |  |  | 
7 | COc1ccc(Sc2ccccc2CSC(=N)N)c(CSC(=N)N)c1 | 1.44 |  |  | > 10 |  |  |  |  | 
8 | Br.N=C(N)SCc1cccc2c1sc1c(CSC(=N)N)c(Br)ccc12 | 0.75 | 1.3 | 0.2 | > 10 |  |  |  |  | 
9 | N=C(N)SCc1ccccc1C(=O)c1ccc(F)cc1CSC(=N)N | 0.58 |  |  | > 10 |  |  |  |  | 
10 | Br.CN(C)S(=O)(=O)c1ccc(Sc2ccc(F)cc2CSC(=N)N)c(CSC(=N)N)c1 | 0.95 | < 0.1 | 0.1 | > 10 |  |  |  |  | 
11 | Br.N=C(N)SCc1c(Br)ccc2c1sc1c(CSC(=N)N)c(Br)ccc12 | 0.86 | 4 | 2 | > 10 |  |  |  |  | 
12 | Br.N=C(N)SCc1cccc2c1C(=O)c1c(CSC(=N)N)cccc1-2 | 0.58 | 0.4 | 0.3 | > 10 |  |  |  |  | 
13 | CN(c1ccccc1CSC(=N)N)c1ccccc1CSC(=N)N | 0.73 |  |  | > 10 |  |  |  |  | 
14 | N=C(N)SCc1ccccc1Oc1cc(Cl)ccc1CSC(=N)N | 15 |  |  | > 10 |  |  |  |  | 
15 | Br.N=C(N)SCc1cc(F)ccc1Sc1ccc(C(F)(F)F)cc1CSC(=N)N | 0.69 | 0.1 | 3.8 | > 10 |  |  |  |  | 
16 | Br.N=C(N)SCc1cc(F)ccc1Oc1cc(F)ccc1CSC(=N)N | 0.84 | < 0.1 | 0.4 | > 10 |  |  |  |  | 
17 | N=C(N)SCc1cc(Cl)ccc1Sc1ccc(Cl)cc1CSC(=N)N | 3.02 |  |  | > 10 |  |  |  |  | 
18 | N=C(N)SCc1ccccc1C(=O)c1ccc(Cl)cc1CSC(=N)N | 2.92 |  |  | > 10 |  |  |  |  | 
19 | N=C(N)SCc1cccc2c1-c1c(CSC(=N)N)cccc1C2=O | > 15 |  |  | > 10 |  |  |  |  | 
20 | N=C(N)SCc1cc(F)ccc1Sc1c(CSC(=N)N)cccc1[N+](=O)[O-] | 4.15 |  |  | > 10 |  |  |  |  | 
21 | Br.N=C(N)SCc1cc(F)ccc1Sc1cc(F)c(F)cc1CSC(=N)N | 0.6 | < 0.1 | 0.2 | > 10 |  |  |  |  | 
22 | Cc1cccc(CSC(=N)N)c1Sc1ccccc1CSC(=N)N | 3.77 |  |  | > 10 |  |  |  |  | 
23 | N=C(N)SCc1ccccc1Sc1ccc(N)cc1CSC(=N)N | 0.91 |  |  | > 10 |  |  |  |  | 
24 | N=C(N)SCc1cc(Cl)ccc1Oc1ccc([N+](=O)[O-])cc1CSC(=N)N | 2.89 |  |  | > 10 |  |  |  |  | 
25 | Br.N=C(N)SCc1ccccc1Sc1cc(F)ccc1CSC(=N)N | 0.51 | 0.3 | 0.2 | > 10 |  |  |  |  | 

Now those with a lower IC50 [1], led by results:

Row | IC50 [1] [µM] | Papp A→B [2] [×10⁻⁶ cm/s] | Papp B→A [3] [×10⁻⁶ cm/s] | IC50 [4] [µM] | SMILES | inhibition (Rattus norvegicus [5]) | Activity (Rattus norvegicus [6]) | fold change (FC) (Rattus norvegicus [7]) | inhibition (Rattus norvegicus [8]) | inhibition (Rattus norvegicus [9])
26 | 0.49 | 1.5 | 1.4 | > 10 | Br.Cc1ccc(Sc2ccccc2CSC(=N)N)c(CSC(=N)N)c1 |  |  |  |  | 
27 | 0.37 | 0.1 | 0.7 | > 10 | Br.N=C(N)SCc1ccccc1C(=O)c1cc([N+](=O)[O-])ccc1CSC(=N)N |  |  |  |  | 
28 | 0.34 | 0.1 | 0.2 | > 10 | Br.N=C(N)SCc1ccccc1Oc1ccccc1CSC(=N)N | Active | Non-toxic | 8 | Dose-dependent effect | Active
29 | 0.34 | 0.2 | 0.9 | > 10 | Br.N=C(N)SCc1cc(F)ccc1Oc1cc(Cl)ccc1CSC(=N)N |  |  |  |  | 
30 | 0.32 | 1.3 | 1.4 | > 10 | Br.N=C(N)SCc1ccccc1Sc1cc(F)c(F)cc1CSC(=N)N |  |  |  |  | 
31 | 0.32 | < 0.1 | 0.2 | > 10 | Br.N=C(N)SCc1cc(F)ccc1Oc1ccc(F)cc1CSC(=N)N |  |  |  |  | 
32 | 0.29 | < 0.1 | 0.1 | > 10 | Br.CS(=O)(=O)c1ccc(Sc2ccc(F)cc2CSC(=N)N)c(CSC(=N)N)c1 |  |  |  |  | 
33 | 0.29 | 0.9 | 1.2 |  | Cc1cc(C)c(CSC(=N)N)c(C)c1CSC(=N)N |  |  |  |  | 
34 | 0.29 | 0.2 | 0.5 | > 10 | N=C(N)SCc1cccc2cc3cccc(CSC(=N)N)c3nc12 |  |  |  |  | 
35 | 0.27 | < 0.1 | 0.4 | > 10 | Br.N=C(N)SCc1c(Cl)ccc2c1oc1c(CSC(=N)N)c(Cl)ccc12 |  |  |  |  | 
36 | 0.26 | < 0.1 | < 0.1 | > 10 | Br.N=C(N)SCc1cccc2c1sc1c(CSC(=N)N)cccc12 |  |  |  |  | 
37 | 0.18 | 0.1 | 1.4 | > 10 | Br.N=C(N)SCc1ccccc1Sc1ccccc1CSC(=N)N |  | Non-toxic |  | Dose-dependent effect | Active
38 | 0.16 |  |  | > 10 | N=C(N)SCc1cc(F)ccc1Oc1ccc([N+](=O)[O-])cc1CSC(=N)N |  |  |  |  | 
39 | 0.15 |  |  | > 10 | N=C(N)SCc1cccc2c1Oc1c(CSC(=N)N)cccc1S2 |  |  |  |  | 
40 | 0.15 | 0.4 | 0.4 | > 10 | Br.N=C(N)SCc1cc(F)ccc1Sc1ccc(F)cc1CSC(=N)N |  |  |  |  | 
41 | 0.15 | 0.3 | 0.2 | > 10 | Br.N=C(N)SCc1ccccc1Sc1ccc(F)cc1CSC(=N)N |  |  |  |  | 
42 | 0.11 | 0.2 | 0.1 | > 10 | Br.N=C(N)SCc1c(Br)ccc2c1oc1c(CSC(=N)N)c(Br)ccc12 |  |  |  |  | 
43 | 0.1 | < 0.1 | 0.4 | > 10 | Br.N=C(N)SCc1cccc2c1-c1c(CSC(=N)N)cccc1-2 |  |  |  |  | 
44 | 0.09 |  |  | > 10 | N=C(N)SCc1cccc2c1sc1c(CSC(=N)N)cc(F)cc12 |  |  |  |  | 
45 | 0.09 | 5 | 1 | > 10 | Br.N=C(N)SCc1c(F)ccc2c1oc1c(CSC(=N)N)c(F)ccc12 |  |  |  |  | 
46 | 0.08 | 0.1 | 0.2 | > 10 | Br.N=C(N)SCc1cc(F)ccc1Sc1ccc([N+](=O)[O-])cc1CSC(=N)N | Active | Non-toxic |  | Dose-dependent effect | Active
47 | 0.05 | < 0.1 | 0.2 | > 10 | Br.N=C(N)SCc1cccc2c1oc1c(CSC(=N)N)cccc12 |  |  |  |  | 
48 | 0.04 | 0.5 | 0.2 | > 10 | Br.N=C(N)SCc1cc(F)cc2c1sc1c(CSC(=N)N)cc(Cl)cc12 |  |  |  |  | 
49 | 0.02 |  |  | > 10 | N=C(N)SCc1cccc2c1oc1c(CSC(=N)N)cc(F)cc12 |  |  |  |  | 
